As a reminder, the ED50 is the midpoint of the dose-response relation. The low end stands for an effect at a small dose, the high end for a need for a large dose.

The source of these data is ChEMBL document CHEMBL3244135, “11,12-Secoprostaglandins. 1. Acylhydroxyalkanoic acids and related compounds” (J Med Chem, 1977).

Molecules are shown by their SMILES. Activity calls are given as the source filed them. The calls are words filed in the database; no cut-off is given here. Bounds are passed on as bounds.

The species named for data set [1] is Mus musculus. Description: Binding affinity to prostanoid receptor in [8-14C]-adenine-treated CD-1 mouse ovary assessed as increase in c-AMP production at 10 ug/mL after 30 mins by paper chromatographic analysis in presence of phosphodiesterase inhibitor theophylline. Particulars: Female gonad. The format is tissue-based. In a few lines: (§1)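 Virgin CD-1 female mice over 70 days old; three ovaries (15-25 mg), denuded of fat, preincubated 1 h at 37 °C in 2 ml aerated Krebs–Ringer phosphate pH 7.2 with 1 μCi adenine-8-14C. Theophylline (0.2 ml of 0.05 M stock) and compound in Me2SO then added, 30 min at 37 °C. Stopped with trichloroacetic acid; cAMP-14C isolated, paper chromatography; expressed as fold over untreated ovaries.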

The species entered for data set [2] is Mus musculus. Description: Binding affinity to prostanoid receptor in [8-14C]-adenine-treated CD-1 mouse ovary assessed as increase in c-AMP production at 25 ug/mL after 30 mins by paper chromatographic analysis in presence of phosphodiesterase inhibitor theophylline. The format is tissue-based. Particulars: Female gonad. The gist of the method:
as §1

Data set [3] deals with T1, 15-hydroxyprostaglandin dehydrogenase [NAD(+)] (Homo sapiens, UniProt P15428).
T1 sequence (P15428 whole entry): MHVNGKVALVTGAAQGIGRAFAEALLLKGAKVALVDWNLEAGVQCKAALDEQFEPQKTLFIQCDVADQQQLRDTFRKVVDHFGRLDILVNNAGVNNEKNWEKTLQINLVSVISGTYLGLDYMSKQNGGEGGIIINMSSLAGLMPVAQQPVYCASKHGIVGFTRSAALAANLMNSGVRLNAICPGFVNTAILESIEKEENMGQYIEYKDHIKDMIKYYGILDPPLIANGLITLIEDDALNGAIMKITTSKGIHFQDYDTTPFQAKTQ
Description: Stability of the compound assessed as prostaglandin 15-hydroxydehydrogenase (unknown origin)-mediated metabolite formation. Format: ADME.

The species named for data set [4] is Mus musculus. As to the kind of experiment: Binding affinity to prostanoid receptor in [8-14C]-adenine-treated CD-1 mouse ovary assessed as increase in c-AMP production at 100 ug/mL after 30 mins by paper chromatographic analysis in presence of phosphodiesterase inhibitor theophylline. The note with it: Female gonad. Format: tissue-based. The gist of the method: as §1

The species named for data set [5] is Rattus norvegicus. As to the kind of experiment: Binding affinity to prostanoid receptor in Holtzman rat lipocytes assessed as compound equivalent to 1 ng cold PGE1 in displacing [3H]-PGE1 from receptor after 30 mins. Format: cell-based. Particulars: in the assay text read “after 60 mins” for “after 30 mins”. In a few lines: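 Test compound at appropriate concentrations incubated with 0.4 ng [3H]-PGE1 and 125 μg rat lipocyte binding preparation for 60 min at 37 °C. Bound [3H]-PGE1 then measured.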

Data set [6] relates to Canis familiaris. As to the kind of experiment: Renal vasodilatory activity in dog assessed as increase in renal blood flow at 0.5 mg/kg/min, iv administered as infusion relative to control. Format: functional, Canis lupus familiaris, Kidney. The gist of the method: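 Anesthetized dogs given intravenous infusion of 0.5 mg/kg/min. Renal blood flow measured electromagnetically in a single kidney. Read-out is the maximum increase above the control flow value.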

For data set [7], the system named is Cavia porcellus. Description: Inhibition of collagen-induced platelet aggregation in po dosed guinea pig. The format is functional. In a few lines:
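Test compound given orally to guinea pigs. Collagen-induced platelet aggregation then measured. Potency expressed as ED50 in mg/kg.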

The species named for data set [8] is Mus musculus. As to the kind of experiment: Binding affinity to prostanoid receptor in [8-14C]-adenine-treated CD-1 mouse ovary assessed as increase in c-AMP production at 0.01 ug/mL after 30 mins by paper chromatographic analysis in presence of phosphodiesterase inhibitor theophylline. Format: tissue-based. The note with it: Female gonad. In a few lines: as §1

The species named for data set [9] is Mus musculus. As to the kind of experiment: Binding affinity to prostanoid receptor in [8-14C]-adenine-treated CD-1 mouse ovary assessed as increase in c-AMP production at 0.05 ug/mL after 30 mins by paper chromatographic analysis in presence of phosphodiesterase inhibitor theophylline. The format is tissue-based. Particulars: Female gonad. The gist of the method: as §1

The species named for data set [10] is Mus musculus. As to the kind of experiment: Binding affinity to prostanoid receptor in [8-14C]-adenine-treated CD-1 mouse ovary assessed as increase in c-AMP production at 0.1 ug/mL after 30 mins by paper chromatographic analysis in presence of phosphodiesterase inhibitor theophylline. The format is tissue-based. Particulars: Female gonad. In a few lines:
as §1

Data set [11] is filed under the species Mus musculus. Description: Binding affinity to prostanoid receptor in [8-14C]-adenine-treated CD-1 mouse ovary assessed as increase in c-AMP production at 1 ug/mL after 30 mins by paper chromatographic analysis in presence of phosphodiesterase inhibitor theophylline. Particulars: Female gonad. The format is tissue-based. The gist of the method:
as §1

For data set [12], the system named is Canis familiaris. As to the kind of experiment: Renal vasodilatory activity in dog assessed as increase in renal blood flow administered through infusion into renal artery. The format is functional, organism-based. Particulars: Canis lupus familiaris; Kidney.
Data set [13] relates to Cavia porcellus. Description: Inhibition of collagen-induced platelet aggregation in ip dosed guinea pig. Format: functional.
The species named for data set [14] is Mus musculus. As to the kind of experiment: Binding affinity to prostanoid receptor in [8-14C]-adenine-treated CD-1 mouse ovary assessed as increase in c-AMP production at 50 ug/mL after 30 mins by paper chromatographic analysis in presence of phosphodiesterase inhibitor theophylline. Format: tissue-based. Particulars: Female gonad. The gist of the method: as §1

The species named for data set [15] is Mus musculus. Description: Binding affinity to prostanoid receptor in [8-14C]-adenine-treated CD-1 mouse ovary assessed as increase in c-AMP production at 200 ug/mL after 30 mins by paper chromatographic analysis in presence of phosphodiesterase inhibitor theophylline. The format is tissue-based. The note with it: Female gonad. The gist of the method: as §1

`CCCCC[C@H](O)C#CCC(CCCCCCC(=O)O)C(C)=O` (some centres undefined): the fold change (FC) stood at 3 in [1] and 7 in data set [2]. In data set [3], the Stability entry is listed as “Stable”.
For `CCCC(O)CCCCCC(CCCCCCC(=O)O)C(C)=O` (centres undefined), the fold change (FC) stood at 4 in data set [1], 4 in data set [2] and 8 in data set [4]. Besides, in data set [5], the Activity turned out to be 65 µgequiv. Further, the Stability entry in data set [3] is “Stable”.
Take `CCCCCC(O)C#CCC(CCCCCCC(=O)O)C(C)=O` (centres undefined): the fold change (FC) in [1] was 2; in data set [2], 4; in [4] it was 7. Besides, the Stability entry in data set [3] is on record as “Stable”.
In the case of `CCCCCC(O)CCCC(CCCCCCC(=O)O)C(C)=O` (racemic), the fold change (FC) is 7 in data set [1], 19 in data set [2] and 23 in data set [4].
Consider `CC(=O)C(CCCCO)CCCCCCC(=O)O` (centres undefined), for which the fold change (FC) in data set [2] and in data set [4] was 1 each time. Besides, the Activity in data set [5] stood at 450 µgequiv. Also, the Stability result in data set [3] was “Stable”.
For `CCCCCC(O)CCCC(CCCCCCC(=O)O)C(C)=O` (mixture of isomers) [listing 1 of 2 here], the Activity in data set [6] worked out at 92 mL/min. In data set [7], the ED50 turned out to be 6.5 mg/kg. Further, in [3], the Stability result was “Stable”.
On to `CCCCC[C@H](O)/C=C/[C@H]1[C@H](O)CC(=O)[C@@H]1CCCCCCC(=O)O` [ALPROSTADIL], for which the fold change (FC) in data set [8] came out at 8; in data set [9], 29; in data set [10], 25; in data set [11], 54. Further, in data set [12], the result was Active. Also, the inhibition result in data set [7] is “inactive”. In data set [13], this compound showed an ED50 of 0.02 mg/kg.
For `CCCCCCC(O)CCC(CCCCCCC(=O)O)C(C)=O` (centres undefined), the fold change (FC) in data set [1] stood at 5; in [4], 11. Also, in [5], the Activity stood at 41 µgequiv. Further, in [3], the Stability entry is given as “Stable”.
As to `CCCCCC(C)(O)CCCC(CCCCCCC(=O)O)C(C)=O` (centres undefined), the figures for the fold change (FC) in data set [1], in data set [2] and in data set [4] were 4, 9 and 11, respectively. The Activity in data set [5] is 0.4 µgequiv. In data set [3], the Stability result was “Stable”.
The matching figures for `CCCCC(O)CCCCC(CCCCCCC(=O)O)C(C)=O` (centres undefined): 9, 9, 20, 2.1 µgequiv and “Stable”.
Regarding `CCCCCCCC(O)CCCC(CCCCCCC(=O)O)C(C)=O` (centres undefined), the fold change (FC) in [1] came out at 19; in data set [2], 37; in [4], 39. Besides, the Activity in data set [5] is 6.6 µgequiv. In [3], the Stability entry was “Stable”.
The matching figures for `CCCCC[C@H](O)CCCC(CCCCCCC(=O)O)C(C)=O` (some centres undefined): 19, 25, 29, 3.2 µgequiv and “Stable”.
The matching figures for `CC(=O)C(CCCCCCCCCO)CCCCCCC(=O)O` (centres undefined): 1, 1, 1, more than 125 µgequiv and “Stable”.
For `CCCCC[C@@H](O)CCCC(CCCCCCC(=O)O)C(C)=O` (some centres undefined), in that order: 5, 12, 19, 2.1 µgequiv and “Stable”.
Turning to `CC(=O)C(CCCCCCC(=O)O)CCCC1(O)CCCCC1` (centres undefined), the fold change (FC) is 1 in data set [1], 3 in data set [2] and 4 in data set [4]. The Activity in [5] was more than 125 µgequiv. The Stability entry in data set [3] was “Stable”.
For `CCCCCC(O)CCCC(CO)CCCCCCC(=O)O` (centres undefined), in that order: 8, 9, 18, 4.6 µgequiv and “Stable”.
On to `CCCCC[C@H](O)/C=C/[C@H]1[C@H](O)CC(=O)[C@@H]1C/C=C\CCCC(=O)O`, for which the fold change (FC) in [1] was found to be 80; in data set [8], 14; in data set [9], 35; in [10], 57; in data set [11], 75. In [5], the Activity was determined as 1.4 ngequiv.
Consider `CCCCCC(O)/C=C/CC(CCCCCCC(=O)O)C(C)=O` (centres undefined), for which the fold change (FC) in [1] came to 2; in [2], 8; in data set [4], 14. Further, the Activity in data set [5] was 3.2 µgequiv. For the same compound, in data set [3], the Stability result is recorded as “Stable”.
As for `CCCCCC[C@@H](O)C/C=C/CCCCCCCC(=O)O`, the fold change (FC) in data set [4] was 2; in data set [14], 2; in [15] it was 1.
`CCCCCC(O)CCCC(CCCCCCC(=O)O)C(C)=O` (mixture of isomers) [listing 2 of 2 here]: the fold change (FC) in data set [1] is 11; in data set [2] it was 14; in [4], 23; in data set [11], 2; in [14], 16; in data set [15], 16. Also, in [5], the Activity was determined as 1.7 µgequiv.
Consider `CC(=O)C(CCCCCCC(=O)O)CCCC(O)CCc1ccccc1` (centres undefined), for which the fold change (FC) in [1] came to 1; in data set [2], 1; in data set [4], 2. The Stability entry in data set [3] is recorded as “Stable”.
For `CCCCCC(O)CCCC(CCCCCCC(=O)O)C(C)O` (centres undefined), the fold change (FC) in data set [1] was found to be 15; in data set [2] it was 25; in [4], 33. Also, the Activity in [5] was found to be 2.5 µgequiv. Further, the Stability result in data set [3] is reported as “Stable”.
On to `CC(=O)C(CC#CC1(O)CCCCC1)CCCCCCC(=O)O` (centres undefined), for which the fold change (FC) in [2] and in data set [4] was 1 in each case. In data set [3], the Stability result is reported as “Stable”.
In the case of `CCCCC[C@@H](O)C#CCC(CCCCCCC(=O)O)C(C)=O` (some centres undefined), the fold change (FC) in data set [1] is 2; in data set [2], 3; in [4] it was 3. Besides, in [3], the Stability entry is recorded as “Stable”.
Turning to `CCCCCC(O)CCCC(CCCCCCC(=O)O)C(=O)CC` (centres undefined), the fold change (FC) worked out at 6 in data set [1], 17 in data set [2] and 26 in data set [4]. Besides, the Activity in [5] was 2.4 µgequiv. The Stability result in data set [3] was “Stable”.
The matching figures for `CCCCCC(=O)CCCC(CCCCCCC(=O)O)C(C)=O` (centres undefined): 2, 4, 9, 7 µgequiv and “Stable”.
For the compound `CC(=O)C(CCCCCCC(=O)O)CCCC(C)O` (centres undefined), the fold change (FC) in [2] and in [4] was 1 each time. The Activity in [5] was more than 100 µgequiv. Further, in data set [3], the Stability result was “Stable”.
